Experimental data from ChEMBL document CHEMBL3351723, “New derivatives of lupane triterpenoids disturb breast cancer mitochondria and induce cell death” (Bioorg Med Chem, 2014).
Active and inactive are the calls of the source. The calls are words filed in the database; no cut-off is given here.

Assays:
Hs-578T [1] = experiment: Cytotoxicity against human Hs578T cells at 0.125 to 2 ug/ml incubated for 6 hrs folowed by drug wash out and fresh medium addition and measured 5 days after wash out; assay type: functional, cell-based
[2] = Cytotoxicity against human MCF12A cells at 0.125 to 2 ug/ml after 1 to 5 days by sulforhodamine B assay; assay type: cell-based; conditions: mcf-12a
Summary of the method: (§1)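 Non-tumor cells seeded at 2×10^4 cells/ml and treated 24 h after seeding, in high-glucose DMEM with pyruvate, 10% FBS and penicillin-streptomycin, 37°C, 5% CO2. Compound exposure 0.125–2 μg/ml for 1, 3 and 5 days, with vehicle controls. Cells fixed and stained with sulforhodamine B for total cell mass. Data given as % of untreated control at each time point; five independent experiments.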

Hs-578T [3] = experiment: Cytotoxicity against human Hs578T cells at 0.125 to 2 ug/ml after 1 to 5 days by sulforhodamine B assay; assay type: functional, cell-based
Summary of the method: (§2)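 Sulforhodamine B growth assay in high-glucose DMEM with 10% FBS. Cancer cells seeded at 1×10^4 cells/ml; compound (0.125–2 μg/ml) added 24 h after seeding and left for 1, 3 or 5 days. Cells fixed, total mass stained. Expressed as % of untreated cells at the same time point. Mean ± SEM, five independent experiments.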

BJ = experiment: Cytotoxicity against human BJ cells at 0.125 to 2 ug/ml after 1 to 5 days by sulforhodamine B assay; assay type: cell-based; summary of the method: as §1
[4] = Cell cycle arrest against human Hs578T cells assessed as increase in cells at G0/G1 phase at 0.5 ug/ml after 24 to 48 hrs by propidium iodide staining based flow cytometry; assay type: functional; conditions: Hs-578T
Summary of the method: (§3)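 Log-phase Hs578T cells exposed 24 and 48 h to 0.5 μg/ml. Adherent plus floating cells fixed in cold 70% ethanol, kept overnight at -20°C, washed into PBS-T (132 mM NaCl, 4 mM KCl, 1.2 mM NaH2PO4, 0.1% Tween). Treated with 20 μg/ml RNase for 45 min at 37°C, then propidium iodide for 30 min at 37°C. Phase percentages read by flow cytometry. Mean ± SEM, 5 experiments.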

[5] = Cell cycle arrest against human Hs578T cells assessed as decrease in cells at S phase at 0.5 ug/ml after 24 to 48 hrs by propidium iodide staining based flow cytometry; assay type: functional; conditions: Hs-578T; summary of the method: as §3
MDA-MB-231 [6] = experiment: Cytotoxicity against human MDA-MB-231 cells at 0.125 to 2 ug/ml after 1 to 5 days by sulforhodamine B assay; assay type: functional, cell-based; summary of the method: as §2
MCF7 [7] = experiment: Cytotoxicity against human MCF7 cells at 0.125 to 2 ug/ml after 1 to 5 days by sulforhodamine B assay; assay type: functional, cell-based; summary of the method: as §2
Hs-578T [8] = experiment: Cytotoxicity against human Hs578T cells at 0.125 to 2 ug/ml after 1 to 5 days by sulforhodamine B assay in presence of taxol; assay type: functional, cell-based
[9] = Cell cycle arrest against human Hs578T cells assessed as decrease in cells at G2/M phase at 0.5 ug/ml after 24 to 48 hrs by propidium iodide staining based flow cytometry; assay type: functional; conditions: Hs-578T; summary of the method: as §3
MCF7 [10] = experiment: Cytotoxicity against human MCF7 cells at 0.125 to 2 ug/ml after 1 to 5 days by sulforhodamine B assay in presence of taxol; assay type: functional, cell-based
MDA-MB-231 [11] = experiment: Cytotoxicity against human MDA-MB-231 cells at 0.125 to 2 ug/ml after 1 to 5 days by sulforhodamine B assay in presence of taxol; assay type: functional, cell-based

Structure (SMILES) | inhibition (Hs-578T [1]) | Activity [2] | inhibition (Hs-578T [3]) | Activity (BJ) | Activity [4] | inhibition [5] | inhibition (MDA-MB-231 [6]) | inhibition (MCF7 [7]) | G0/G1 cell cycle arrest [4] | inhibition (Hs-578T [8]) | inhibition [9] | inhibition (MCF7 [10]) | inhibition (MDA-MB-231 [11])
C=C(C)[C@@H]1CC[C@]2(COC(=O)CCC[n+]3ccc(N(C)C)cc3)CC[C@]3(C)[C@H](CC[C@@H]4[C@@]5(C)CC[C@H](OC(=O)CCC[n+]6ccc(N(C)C)cc6)C(C)(C)[C@@H]5CC[C@]43C)[C@@H]12.[Br-].[Br-] | Active | Toxic | Active | Toxic | Active | Active | Active | Active |  |  |  |  | 
C=C(C)[C@@H]1CC[C@]2(COC(=O)C[n+]3ccc(C)cc3C)CC[C@]3(C)[C@H](CC[C@@H]4[C@@]5(C)CC[C@H](OC(=O)C[n+]6ccc(C)cc6C)C(C)(C)[C@@H]5CC[C@]43C)[C@@H]12.[Cl-].[Cl-] | Active | Toxic |  | Toxic |  | Active |  |  | Active |  |  |  | 
C=C(C)[C@@H]1CC[C@]2(COC(=O)C(C)[n+]3ccc(N(C)C)cc3)CC[C@]3(C)[C@H](CC[C@@H]4[C@@]5(C)CC[C@H](OC(=O)C(C)[n+]6ccc(N(C)C)cc6)C(C)(C)[C@@H]5CC[C@]43C)[C@@H]12.[Cl-].[Cl-] (some centres not stated) | Active | Toxic |  | Toxic | Active | Active |  |  |  | Active | Active | Active | Active
